Screening data: PubChem, several laboratories
GRK2 aptamer HTS: blocks RNA aptamer binding to human GRK2. P25098. bead flow cytometry, FAM-aptamer displacement from GRK2. inhibition of aptamer binding, % at 10 µM. actives 0.59% (n = 330,000). AID 488847;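 active means inhibition of aptamer binding above 40%, roughly 3 SD of noise, on plates passing a quality check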;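 further: median bead fluorescence of bound FAM aptamer so fluorescent compounds give negative values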
LMPTP block: blocks human LMPTP phosphatase. inhibition, % at 20 µM. actives 0.22% (n = 360,000). recombinant LMPTP-A, OMFP fluorogenic substrate, fluorescence intensity. P24666;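 active means compounds that cut the enzyme signal by at least half of the control window in the single-dose screen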;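 further: plate controls were DMSO wells with enzyme plus substrate for no effect and substrate without enzyme for full effect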
Target sequence (P24666 whole entry, looked up): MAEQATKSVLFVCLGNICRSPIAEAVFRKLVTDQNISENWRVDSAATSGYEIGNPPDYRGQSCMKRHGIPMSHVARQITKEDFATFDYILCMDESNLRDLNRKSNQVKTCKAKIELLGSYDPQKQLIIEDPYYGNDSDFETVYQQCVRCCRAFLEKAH
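Assay system: LMPTP-A, protein tyrosine phosphatase of low molecular weight / Medium: pH 6.0 Bis-Tris buffer with DTT and Triton X-100 / Schedule: 50 min enzyme reaction at room temperature, protected from light / Measured by: endpoint fluorescence intensity from OMFP dephosphorylation / Read-out basis: % inhibition relative to no-enzyme and uninhibited control wells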
DNMT1 block: DNMT1 (human) enzyme inhibition; DNMT1 molecular beacon, Hinp1I cleavage, fluorescence; actives 0.83% (n = 360,000); P26358; AID 588458; inhibition (reported as % activation of signal), % at 10 µM; in the data active means inhibition above about 50%
Scp1 inh: inhibitors of human Scp-1 phosphatase; Recombinant Scp1, phosphopeptide, malachite green phosphate absorbance; inhibition, % at 20 µM; actives 0.88% (n = 340,000);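 active means inhibition above about 50% at 20 µM, limit read from the data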;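 further: plate controls were DMSO wells with enzyme for no effect and wells lacking enzyme for full effect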
Target sequence (Q9GZU7 76-261 limits assumed): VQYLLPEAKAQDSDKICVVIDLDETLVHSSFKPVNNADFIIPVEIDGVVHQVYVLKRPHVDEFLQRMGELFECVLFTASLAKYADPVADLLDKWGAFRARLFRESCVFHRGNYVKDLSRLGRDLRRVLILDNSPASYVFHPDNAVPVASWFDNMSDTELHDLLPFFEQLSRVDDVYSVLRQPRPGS
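Test system: SCP-1 catalytic domain; Buffer or medium: Acidic Tris acetate buffer with magnesium and detergent; Also added: Phosphorylated 17-residue peptide substrate; Compound: single 20 µM dose, 1% DMSO; Schedule: enzyme reaction 45 min at room temperature, colour 5 min, stabilisation 30 min; Signal: Phosphate-binding colour reagent, absorbance read at 630 nm.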
SUMO1 PPI mod: modulators of human SUMO1-mediated protein-protein interactions; P63165; SUMO1 binding to a labelled peptide, TR-FRET, 1 h; inhibition, % at 20 µM; actives 0.33% (n = 360,000); in the data active means inhibition above about 37%
Target sequence (P63165 whole entry, looked up): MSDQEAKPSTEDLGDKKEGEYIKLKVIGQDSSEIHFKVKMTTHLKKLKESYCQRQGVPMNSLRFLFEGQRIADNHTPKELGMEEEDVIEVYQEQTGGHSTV
STEP inh: blocks human striatal-enriched tyrosine phosphatase; P54829; recombinant STEP, OMFP fluorogenic substrate, fluorescence; inhibition, % at 20 µM; actives 0.25% (n = 360,000); AID 588621;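 active means inhibition at 20 µM, scaled per plate between control wells, above about 37%, limit read from the data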;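 further: 0% = DMSO with enzyme and substrate and 100% = substrate only without enzyme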
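Material: STEP (striatal-enriched tyrosine phosphatase) enzyme, cell-free; Compound dosing: 20 µM single dose in 1% DMSO; Technique: fluorescence read at 480 nm ex / 540 nm em; Times: reaction 20 min, ambient temperature; Medium: 50 mM Bis-Tris pH 6.0 with 2.5 mM DTT and 0.005% Tween 20; Also added: OMFP at 25 µM.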
GRK2 inh confirm: confirmation of human GRK2 inhibitors displacing RNA aptamer | shares compounds with GRK2 aptamer HTS | bead-bound GRK2, FAM-aptamer displacement, flow cytometry | aptamer displacement, % at 10 µM | actives 4% (n = 2,000) | AID 504451;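 active means aptamer displacement above 40%, near three times the noise of non-fluorescent compounds, on plates passing quality checks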;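 further: negative values mostly reflect intrinsic compound fluorescence rather than true enhancement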
Aptamer quench SP: counter-screen for GRK2 aptamer inhibitors: fluorescent aptamer quenchers. Carboxyfluorescein RNA aptamer on beads, flow cytometry quenching; stronger effect = lower value. 2,000 tested, under 10 active. shares compounds with GRK2 aptamer HTS. fluorescence response (% of DMSO), % at 10 µM;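 active means compounds that quench the bead-bound fluorescent RNA probe, cutting fluorescence to under half of the solvent control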;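 further: counterscreen run without GRK2 so only probe quenching by compound is measured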
GRK2 CP2: human GRK2 inhibition confirmation, cherry pick 2; bead-bound GRK2, FAM-aptamer displacement, flow cytometry; 360 tested, under 10 active; shares compounds with GRK2 aptamer HTS; inhibition of aptamer binding, % at 10 µM;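 active means inhibition of aptamer binding above 40%, about triple the noise seen with nonglowing compounds, on plates passing quality control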;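 further: negative values mostly come from compounds that fluoresce themselves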
FAM quench SP: quenches fluorescent RNA aptamer, GRK2 hit artifact. shares compounds with GRK2 aptamer HTS. carboxyfluorescein RNA aptamer beads, flow cytometry quenching; stronger effect = lower value. fluorescence response vs DMSO, % at 10 µM. 360 tested, under 10 active. AID 588494;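 active means response vs DMSO under 50%, meaning signal dropped by over half, treated as fluorescence quencher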;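 further: labelled aptamer on streptavidin beads without GRK2 as a quench counter-screen; 100% = bead fluorescence of DMSO wells and lower means quenching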
* = called active by the depositor; . = no result shown. The list is not random: actives were taken first. Their share in the collection is about 2.1%.

SMILES	GRK2 aptamer HTS	LMPTP block	DNMT1 block	Scp1 inh	SUMO1 PPI mod	STEP inh	GRK2 inh confirm	Aptamer quench SP	others
O=c1cc(OCc2ccccc2)cc[nH]1	43.0*	-0.8	1.0	-4.8	4.6	-2.3	.	.	GRK2 CP2=-30.1;FAM quench SP=99.0
Cn1c(NCc2cccnc2)nc2cc(-c3ccc(C(=O)N4CCOCC4)cc3)sc2c1=O	.	3.4	-4.8	.	-26.0	-3.5	.	.
O=C(CCCCCCC(=O)NCc1ccccc1)NCc1ccccc1	0.0	-1.2	-4.3	-0.8	3.4	0.6	.	.
COc1ccc(C2CC(C(F)(F)F)n3nc(C(=O)Nc4c(C)n(C)n(-c5ccccc5)c4=O)c(Cl)c3N2)cc1 (stereo not given)	1.0	.	.	.	.	.	4.6	98.0
CC(=O)Nc1ccc(S(=O)(=O)NCC(C)NS(=O)(=O)c2ccc(NC(C)=O)cc2)cc1 (stereo not given)	0.0	-0.9	-1.0	-7.8	-0.7	-4.5	.	.
Cc1cc(-c2nc(-c3ccncc3)no2)ccc1[N+](=O)[O-]	25.0	1.1	-1.2	-15.4	-31.8	1.8	0.1	102.0
CCOc1ccc(NC(=O)CCC(=O)Oc2ccc(C)cc2)cc1	3.0	-0.7	-0.8	-13.1	3.3	-1.7	.	.
Cc1ccc(-c2nc(-c3ccncc3)no2)cc1C	0.0	0.5	4.0	-2.4	2.9	0.2	.	.
Nc1nc(SCC(=O)NCc2ccco2)[nH]c(=O)c1-c1ccccc1	24.0	-1.2	3.6	-0.4	0.0	-3.6	.	.	GRK2 CP2=-7.6;FAM quench SP=103.0
CCOC(=O)Cn1cc(Cl)c(=O)c(Cl)c1	85.0*	-1.8	-1.3	-8.9	-1.4	-4.5	-2.8	101.9
O=C(NCCc1c[nH]c2ccccc12)c1ccc([N+](=O)[O-])cc1	41.0*	0.8	3.2	-6.8	-23.4	2.1	.	.	GRK2 CP2=19.1;FAM quench SP=100.0
O=C(OCC(=O)N1CCCCCC1)c1ccccc1Br	4.0	-1.9	1.4	-7.9	4.9	-1.6	.	.
COc1ccc(SCC(O)Cn2c3ccccc3c3ccccc32)c(OC)c1 (stereo not given)	.	3.2	.	.	2.4	.	.	.
CCCOc1ccccc1NC(=O)Nc1ccccc1Cl	0.0	0.8	0.2	-15.2	1.1	-1.1	.	.
CCCCCn1c(CN2CCCCC2CC)nc2c1c(=O)n(C)c(=O)n2C (stereo not given)	0.0	-0.6	2.6	-16.7	3.3	-5.2	-0.1	100.7
Cc1cccc(C)c1NC(=S)NNc1ncc(C(F)(F)F)cc1Cl	48.0*	-0.2	-2.9	-1.8	3.9	1.5	-0.9	99.0
COc1ccc(/C=C2/SC(=S)N(Cc3ccccc3)C2=O)cc1O	12.0	3.0	-7.1	-10.0	-5.6	-1.6	.	.
CC1Sc2ccc(S(=O)(=O)CCC(=O)N3CCc4ccccc43)cc2NC1=O (stereo not given)	0.0	-0.5	3.6	-8.6	-3.9	1.5	.	.	GRK2 CP2=-28.1;FAM quench SP=99.0
COC(=O)C1CC(c2c(OC)cc(OC)cc2OC)=NO1 (stereo not given)	0.0	-2.3	2.3	-3.6	-2.5	2.2	.	.	GRK2 CP2=16.8;FAM quench SP=99.0
OCC1(CCCc2ccccc2)CCN(Cc2cnc(N3CCOCC3)s2)CC1	0.0	-0.5	-1.5	6.9	0.6	-0.2	-2.5	94.0
COc1ccc(-c2nnc(SCC(=O)NCc3ccco3)n2C)cc1	0.0	-0.1	4.5	-8.0	2.3	0.0	.	.
O=C(Nc1ccc(Nc2ccccc2)cc1)c1ccccc1	100.0*	.	.	-7.0	.	.	5.0	93.4
O=C1NN(c2ccccc2)C(=O)/C1=C\c1ccccc1OCC(=O)N1CCOCC1	0.0	-0.1	5.1	-2.7	4.3	0.1	.	.
O=C1NC(=S)S/C1=C1\Sc2ccccc2N1CCCS(=O)(=O)O	1.0	-0.8	9.3	-1.5	4.6	5.6	.	.
COc1cccc(C(=O)COc2ccc(NC(=O)c3ccccc3)cc2)c1	.	0.5	-1.6	-6.1	1.5	-0.7	.	.
SMILES	GRK2 aptamer HTS	LMPTP block	DNMT1 block	Scp1 inh	SUMO1 PPI mod	STEP inh	GRK2 inh confirm	Aptamer quench SP	others
NC(=O)C1CCN(C(=O)COc2ccc3ccccc3c2Br)CC1	0.0	0.1	-4.4	1.0	-19.1	0.2	.	.
CC(=O)NCCNc1nc2cc(-c3cccc(C(F)(F)F)c3)sc2c(=O)n1C	.	2.6	7.8	.	-25.4	-0.5	.	.
CCC1Sc2ccc(S(=O)(=O)CCC(=O)Nc3ccccc3Cl)cc2NC1=O (stereo not given)	1.0	1.0	1.6	-0.9	2.1	-1.1	.	.	GRK2 CP2=27.8;FAM quench SP=98.0
CCC(CO)[n+]1c(C)cc(/C=C2\Sc3ccccc3N2Cc2ccccc2)cc1C (stereo not given)	71.0*	8.4	13.0	-20.5	-17.2	0.0	29.8	137.9
COc1cc(NS(=O)(=O)c2ccc3c(c2)C(C)(C)C(=O)N3C)cc(OC)c1	44.0*	5.1	13.2	37.3	6.1	3.6	4.2	98.9
COc1ccc2[nH]c3c(=O)n(CCCCCC(=O)NCCC(C)C)c(=S)[nH]c3c2c1	2.0	-1.3	31.0	-1.3	2.4	-4.8	.	.
COc1ccc(C=O)cc1OC(=O)N1CCOCC1	6.0	0.1	-0.5	-15.2	-2.9	0.3	.	.
CCN=C1S/C(=C\c2ccc(-c3cccc(C(=O)O)c3)o2)C(=O)N1CC	34.0	2.3	18.3	42.5	-1.7	2.0	5.2	82.8
COc1ccccc1CNC(=O)C1COc2ccccc2O1 (stereo not given)	52.0*	-0.4	2.7	-6.0	-3.0	2.1	1.8	99.6
CCN(CC(=O)Nc1c(F)cccc1F)C(=O)CNC(=O)c1cccc(C)c1	4.0	-0.9	-0.5	-6.0	3.9	2.1	.	.
NC(=Nc1ccccc1)N(c1ccccc1)c1ccccc1	.	-1.3	-0.7	-2.2	1.7	-0.4	.	.
O=C(Nc1ccccc1Cl)N1CCN(C/C=C/c2ccccc2)CC1	0.0	-1.3	4.3	6.1	3.6	-4.1	.	.
CCOC(=O)/C(C#N)=C/C1=C(N2CCOCC2)C(C)(C)OCC1	2.0	0.3	0.7	-6.9	-3.4	0.8	.	.
